Test results taken from ChEMBL document CHEMBL1138555, “N-acylated and N,N'-diacylated imidazolidine-2-thione derivatives and N,N'-diacylated tetrahydropyrimidine-2(1H)-thione analogues: synthesis and antiproliferative activity” (Eur J Med Chem, 2009).
pIC50: −log10 of the molar value.

How the values were obtained:
[1] = system: 786-0; test: Growth inhibition of human 786-0 cells after 48 hrs by sulforhodamine B assay; type: functional; conditions: 786-0, 48 h
Summary of the method: (§1)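 NCI screen panel. Five 10-fold concentrations from 10^-4 to 10^-8 M. Exposure for the last 48 h of a 72 h incubation. Growth estimated by sulforhodamine B protein assay. GI50 is the concentration giving 50% growth inhibition. Where that level was not reached or was exceeded, the value is given as above or below the highest or lowest concentration tested.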

[2] = system: SK-OV-3; test: Growth inhibition of human SKOV3 cells after 48 hrs by sulforhodamine B assay; type: functional; conditions: SK-OV-3, 48 h; summary of the method: as §1
[3] = system: OVCAR-3; test: Growth inhibition of human OVCAR-3 cells after 48 hrs by sulforhodamine B assay; type: functional; conditions: OVCAR-3, 48 h; summary of the method: as §1
[4] = system: UACC-62; test: Growth inhibition of human UACC62 cells after 48 hrs by sulforhodamine B assay; type: functional; conditions: UACC-62, 48 h
Summary of the method: (§2)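 NCI in vitro panel screen. Compounds tested at five 10-fold dilutions, 10^-4 to 10^-8 M. Cells in 96-well plates were exposed for the last 48 h of a 72 h incubation. Viability/growth was read by sulforhodamine B protein assay. GI50 is the concentration giving 50% growth inhibition. Values beyond the tested range are reported as greater or less than the maximum or minimum concentration.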

[5] = system: SR; test: Growth inhibition of human SR cells after 48 hrs by sulforhodamine B assay; type: functional; summary of the method: as §2
[6] = system: SK-MEL-5; test: Growth inhibition of human SK-MEL-5 cells after 48 hrs by sulforhodamine B assay; type: functional; conditions: SK-MEL-5, 48 h; summary of the method: as §1
[7] = system: HCT-15; test: Growth inhibition of human HCT15 cells after 48 hrs by sulforhodamine B assay; type: functional; conditions: HCT-15, 48 h; summary of the method: as §1
[8] = system: SF-268; test: Growth inhibition of human SF268 cells after 48 hrs by sulforhodamine B assay; type: functional; conditions: SF-268, 48 h; summary of the method: as §1
[9] = system: HOP-62; test: Growth inhibition of human HOP62 cells after 48 hrs by sulforhodamine B assay; type: functional; conditions: HOP-62, 48 h; summary of the method: as §1
[10] = system: MCF7; test: Growth inhibition of human MCF7 cells after 48 hrs by sulforhodamine B assay; type: functional; conditions: MCF7, 48 h; summary of the method: as §1
[11] = system: SK-MEL-28; test: Growth inhibition of human SK-MEL-28 cells after 48 hrs by sulforhodamine B assay; type: functional; conditions: SK-MEL-28, 48 h; summary of the method: as §1
[12] = system: MOLT-4; test: Growth inhibition of human MOLT4 cells after 48 hrs by sulforhodamine B assay; type: functional; conditions: MOLT-4, 48 h; summary of the method: as §1
[13] = system: K562; test: Growth inhibition of human K562 cells after 48 hrs by sulforhodamine B assay; type: functional; conditions: K562, 48 h; summary of the method: as §1
[14] = system: SW-620; test: Growth inhibition of human SW620 cells after 48 hrs by sulforhodamine B assay; type: functional; conditions: SW-620, 48 h; summary of the method: as §2
[15] = system: COLO 205; test: Growth inhibition of human COLO205 cells after 48 hrs by sulforhodamine B assay; type: functional; conditions: COLO 205, 48 h; summary of the method: as §1
[16] = system: BT-549; test: Growth inhibition of human BT549 cells after 48 hrs by sulforhodamine B assay; type: functional; conditions: BT-549, 48 h; summary of the method: as §1
[17] = system: A549; test: Growth inhibition of human A549 cells after 48 hrs by sulforhodamine B assay; type: functional; conditions: A549, 48 h; summary of the method: as §1
[18] = system: HT-29; test: Growth inhibition of human HT-29 cells after 48 hrs by sulforhodamine B assay; type: functional; conditions: HT-29, 48 h; summary of the method: as §1
[19] = system: LOX IMVI; test: Growth inhibition of human LOXIMVI cells after 48 hrs by sulforhodamine B assay; type: functional; summary of the method: as §1
[20] = system: TK-10; test: Growth inhibition of human TK10 cells after 48 hrs by sulforhodamine B assay; type: functional; conditions: TK-10, 48 h; summary of the method: as §2
[21] = system: MDA-MB-435; test: Growth inhibition of human MDA-MB-435 cells after 48 hrs by sulforhodamine B assay; type: functional; conditions: MDA-MB-435, 48 h; summary of the method: as §1
[22] = system: SNB-75; test: Growth inhibition of human SNB75 cells after 48 hrs by sulforhodamine B assay; type: functional; conditions: SNB-75, 48 h; summary of the method: as §2
[23] = system: HCT-116; test: Growth inhibition of human HCT116 cells after 48 hrs by sulforhodamine B assay; type: functional; conditions: HCT-116, 48 h; summary of the method: as §1
[24] = system: UO-31; test: Growth inhibition of human UO31 cells after 48 hrs by sulforhodamine B assay; type: functional; conditions: UO-31, 48 h; summary of the method: as §2
[25] = system: ACHN; test: Growth inhibition of human ACHN cells after 48 hrs by sulforhodamine B assay; type: functional; summary of the method: as §1
[26] = system: HOP-92; test: Growth inhibition of human HOP92 cells after 48 hrs by sulforhodamine B assay; type: functional; conditions: HOP-92, 48 h; summary of the method: as §1
[27] = system: SN12C; test: Growth inhibition of human SN12C cells after 48 hrs by sulforhodamine B assay; type: functional; summary of the method: as §2
[28] = system: EKVX; test: Growth inhibition of human EKVX cells after 48 hrs by sulforhodamine B assay; type: functional; summary of the method: as §1
[29] = system: T47D; test: Growth inhibition of human T47D cells after 48 hrs by sulforhodamine B assay; type: functional; summary of the method: as §2
[30] = system: SF-539; test: Growth inhibition of human SF539 cells after 48 hrs by sulforhodamine B assay; type: functional; conditions: SF-539, 48 h; summary of the method: as §1
[31] = system: OVCAR-8; test: Growth inhibition of human OVCAR8 cells after 48 hrs by sulforhodamine B assay; type: functional; conditions: OVCAR-8, 48 h; summary of the method: as §1
[32] = system: HL-60(TB); test: Growth inhibition of human HL-60(TB) cells after 48 hrs by sulforhodamine B assay; type: functional; conditions: HL-60, 48 h
Summary of the method: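 NCI 60-cell-line screen protocol: cells exposed to compound at five 10-fold dilutions from 10^-4 to 10^-8 M for the last 48 h of a 72 h incubation. Sulforhodamine B protein assay estimated viability/growth. GI50 (50% growth inhibition) derived; where not reached or exceeded, reported as greater or less than the highest or lowest concentration tested.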

[33] = system: U-251; test: Growth inhibition of human U251 cells after 48 hrs by sulforhodamine B assay; type: functional; conditions: U-251, 48 h; summary of the method: as §2
[34] = system: MT4; test: Antiproliferative activity against human MT4 cells assessed as reduction of growth by MTT assay; type: functional, cell-based
Summary of the method: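 MT-4 lymphoblastoid T cells (ATCC) in RPMI 1640 with 10% FCS, penicillin/streptomycin, checked for mycoplasma. 1 × 10⁴ mock-infected cells per well with serial dilutions from a 100 mM DMSO stock. Incubated 4 days at 37 °C, viable cells counted by MTT. IC50 versus untreated controls by linear regression. Mean of three separate experiments.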

[35] = system: NCI-H460; test: Growth inhibition of human NCI-H460 cells after 48 hrs by sulforhodamine B assay; type: functional; conditions: NCI-H460, 48 h; summary of the method: as §1
[36] = system: DU-145; test: Growth inhibition of human DU145 cells after 48 hrs by sulforhodamine B assay; type: functional; conditions: DU-145, 48 h; summary of the method: as §1
[37] = Growth inhibition of human […] cells after 48 hrs by sulforhodamine B assay; type: functional; summary of the method: as §1
[38] = system: SF-295; test: Growth inhibition of human SF295 cells after 48 hrs by sulforhodamine B assay; type: functional; conditions: SF-295, 48 h; summary of the method: as §1
[39] = system: NCI-H322M; test: Growth inhibition of human NCI-H322M cells after 48 hrs by sulforhodamine B assay; type: functional; summary of the method: as §1
[40] = system: PC-3; test: Growth inhibition of human PC3 cells after 48 hrs by sulforhodamine B assay; type: functional; conditions: PC-3, 48 h; summary of the method: as §1
[41] = system: KM12; test: Growth inhibition of human KM12 cells after 48 hrs by sulforhodamine B assay; type: functional; conditions: KM12, 48 h; summary of the method: as §1
[42] = system: MDA-MB-231; test: Growth inhibition of human MDA-MB-231 cells after 48 hrs by sulforhodamine B assay; type: functional; conditions: MDA-MB-231, 48 h; summary of the method: as §1
[43] = system: CAKI-1; test: Growth inhibition of human Caki1 cells after 48 hrs by sulforhodamine B assay; type: functional; conditions: CAKI-1, 48 h; summary of the method: as §1
[44] = system: IGROV-1; test: Growth inhibition of human IGROV1 cells after 48 hrs by sulforhodamine B assay; type: functional; conditions: IGROV-1, 48 h; summary of the method: as §1
[45] = system: SNB-19; test: Growth inhibition of human SNB19 cells after 48 hrs by sulforhodamine B assay; type: functional; conditions: SNB-19, 48 h; summary of the method: as §2
[46] = system: OVCAR-4; test: Growth inhibition of human OVCAR4 cells after 48 hrs by sulforhodamine B assay; type: functional; conditions: OVCAR-4, 48 h; summary of the method: as §1
[47] = system: M14; test: Growth inhibition of human M14 cells after 48 hrs by sulforhodamine B assay; type: functional; conditions: M14, 48 h; summary of the method: as §1
[48] = system: Malme-3M; test: Growth inhibition of human MALME-3M cells after 48 hrs by sulforhodamine B assay; type: functional; summary of the method: as §1

CC(=O)/C(=C/N1CCN(C(=O)c2ccco2)C1=S)C(=O)c1ccccc1
GI50 [1]: 11.2 µM
GI50 [2]: 17.5 µM
GI50 [3]: 17.2 µM
GI50 [4]: 7.3 µM
GI50 [5]: 2.7 µM
GI50 [6]: 8.1 µM
GI50 [7]: 4.7 µM
GI50 [8]: 10.7 µM
GI50 [9]: 11.7 µM
GI50 [10]: 1.3 µM
GI50 [11]: 28 µM
GI50 [12]: 15.9 µM
GI50 [13]: 6.7 µM
GI50 [14]: 6.1 µM
GI50 [15]: 16.5 µM
GI50 [16]: 5.6 µM
GI50 [17]: 10.8 µM
GI50 [18]: 16.9 µM
GI50 [19]: 8.9 µM
GI50 [20]: 10.6 µM
GI50 [21]: 10.7 µM
GI50 [22]: 10.9 µM
GI50 [23]: 6.4 µM
GI50 [24]: 8.8 µM
GI50 [25]: 6.9 µM
GI50 [26]: 11.1 µM
GI50 [27]: 7.7 µM
GI50 [28]: 7.9 µM
GI50 [29]: 4.3 µM
GI50 [30]: 1.1 µM
GI50 [31]: 8.8 µM
GI50 [32]: 8.2 µM
GI50 [33]: 13.4 µM
pIC50 [34]: 5.30
GI50 [35]: 7 µM
GI50 [36]: 11 µM
GI50 [37]: 3.8 µM
GI50 [38]: 19.3 µM
GI50 [39]: 27.9 µM
GI50 [40]: 17.1 µM
GI50 [41]: 8.4 µM
GI50 [42]: 9.5 µM
GI50 [43]: 9.3 µM
GI50 [44]: 10.9 µM
GI50 [45]: 16.3 µM
GI50 [46]: 20.1 µM
GI50 [47]: 6.3 µM
GI50 [48]: 9.3 µM
